Laboratory results from ChEMBL document CHEMBL2380292, “Discovery of SAR184841, a potent and long-lasting inhibitor of 11β-hydroxysteroid dehydrogenase type 1, active in a physiopathological animal model of T2D” (Bioorg Med Chem Lett, 2013).

Key:
Mus musculus [1] = assay: Ex vivo inhibition of 11beta-HSD1 in C57Bl/6J mouse liver at 3 mg/kg, po after 16 hrs; type: functional
Outline: (§1)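 Mice given a single oral dose as a suspension in Tween 80/0.6% methylcellulose (0.5/99.5, v/v) at 10 mL/kg. At 2 h or 16 h post-dose, animals were killed by cervical dislocation and 50 mg liver and 200 mg subcutaneous fat were taken for 11β-HSD1 activity. Reactions were stopped with HCl 1 N/methanol (1/1). 3H-cortisone and 3H-cortisol were quantified by HPLC with flow scintillation detection.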

Mus musculus [2] = assay: Antidiabetic activity in diet induced obese C57Bl/6J mouse assessed as plasma insulin level at 3 mg/kg, po qd administered for 4 weeks (reference value: 3.6 +/- 0.2 ng/mL); type: functional
[3] = Oral bioavailability in rat at 10 mg/kg; type: ADME, organism-based; conditions: in vivo
Mus musculus [4] = assay: Antidiabetic activity in diet induced obese C57Bl/6J mouse assessed as increase of glucose tolerance at 10 mg/kg, po after 3 weeks by oral glucose tolerance test; type: functional
Mus musculus [5] = assay: Antidiabetic activity in po dosed C57Bl/6J mouse assessed as reduction in plasma insulin level administered for 4 weeks; type: functional, organism-based
Mus musculus [6] = assay: Antidiabetic activity in diet induced obese C57Bl/6J mouse assessed as plasma insulin level at 1 mg/kg, po qd administered for 4 weeks (reference value: 3.6 +/- 0.2 ng/mL); type: functional
Mus musculus [7] = assay: Toxicity in C57Bl/6J mouse assessed as change in body weight at 1 to 10 mg/kg, po; type: organism-based; design: dose 1-10 mg/kg, route oral; conditions: in vivo
Outline: (§2)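 C57Bl/6J mice, 20 weeks old, kept on a high-fat/high-fructose diet (diet-induced obese), were dosed orally once daily for 4 weeks at 1, 3 or 10 mg/kg/day in methylcellulose-Tween 80 vehicle. Lean and obese vehicle-treated controls were included, with n = 9–10 per group. Food intake and body weight were followed. Plasma drug levels were taken at study end, about 22 h after the last dose.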

Mus musculus [8] = assay: Antidiabetic activity in diet induced obese C57Bl/6J mouse assessed as plasma leptin level at 1 mg/kg, po qd administered for 4 weeks (reference value: 22.5 +/- 2.4 ng/mL); type: functional
in vivo [9] = conditions: rat, brain, po, 10 mg/kg
Salmonella typhimurium = assay: Genotoxicity in Salmonella typhimurium by Ames test; type: toxicity, organism-based; conditions: salmonella enterica subsp. enterica serovar typhimurium
Mus musculus [10] = assay: Antidiabetic activity in diet induced obese C57Bl/6J mouse assessed as plasma cholesterol level at 1 mg/kg, po qd administered for 4 weeks (reference value: 154.3 +/- 8.6 mg/dL); type: functional
Liver microsomes = assay: Metabolic stability in human liver microsomes; type: ADME, Microsome
[11] = molecular target: 11-beta-hydroxysteroid dehydrogenase 1 (Homo sapiens, UniProt P28845); assay: Inhibition of human recombinant 11beta-HSD1 by scintillation proximity assay
Mus musculus [12] = assay: Inhibition of 11beta-HSD1 in mouse adipose tissue at 3 mg/kg, po after 24 hrs; type: functional
Outline: (§3)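 Pharmacodynamic study in mice: single oral 3 mg/kg dose, with liver and fat 11β-HSD1 activity followed over 24 h post-dosing.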

Mus musculus [13] = assay: Antidiabetic activity in diet induced obese C57Bl/6J mouse assessed as plasma leptin level at 10 mg/kg, po qd administered for 4 weeks (reference value: 22.5 +/- 2.4 ng/mL); type: functional
in vivo [14] = conditions: rat, adipose tissue, po, 10 mg/kg
Mus musculus [15] = assay: Inhibition of 11beta-HSD1 in mouse liver at 3 mg/kg, po after 24 hrs; type: functional; outline: as §3
[16] = AUC (0 to infinity) in rat plasma at 10 mg/kg, po; type: ADME, organism-based; design: time infinity, dose 10 mg/kg, route oral
Mus musculus [17] = assay: Antidiabetic activity in diet induced obese C57Bl/6J mouse assessed as plasma triglyceride level at 3 mg/kg, po qd administered for 4 weeks (reference value: 36.2 +/- 2.1 […]); type: functional
Mus musculus [18] = assay: Antidiabetic activity in diet induced obese C57Bl/6J mouse assessed as plasma cholesterol level at 3 mg/kg, po qd administered for 4 weeks (reference value: 154.3 +/- 8.6 mg/dL); type: functional
Hepatocyte = assay: Intrinsic clearance in human hepatocytes assessed per 10^-6 cells; type: ADME, cell-based
[19] = Plasma clearance in rat at 3 mg/kg, iv and 10 mg/kg, po; type: ADME, organism-based
Mus musculus [20] = species: Mus musculus; assay: Toxicity in C57Bl/6J mouse assessed as HPA axis biomarker modification; type: organism-based; conditions: in vivo
Mus musculus [21] = assay: Antidiabetic activity in diet induced obese C57Bl/6J mouse assessed as plasma leptin level at 3 mg/kg, po qd administered for 4 weeks (reference value: 22.5 +/- 2.4 ng/mL); type: functional
[22] = molecular target: 11-beta-hydroxysteroid dehydrogenase 1 (Mus musculus, UniProt P50172); assay: Inhibition of mouse recombinant 11beta-HSD1 by scintillation proximity assay
[23] = Solubility of the compound in aqueous buffer up to pH 4.5; type: physicochemical
Mus musculus [24] = assay: Antidiabetic activity in diet induced obese C57Bl/6J mouse assessed as plasma insulin level at 10 mg/kg, po qd administered for 4 weeks (reference value: 3.6 +/- 0.2 ng/mL); type: functional
[25] = Plasma concentration in C57Bl/6J mouse at 3 mg/kg, po 22 hrs post last dose; type: ADME, organism-based; design: dose 3 mg/kg, route oral; outline: as §2
Mus musculus [26] = assay: Ex vivo inhibition of 11beta-HSD1 in C57Bl/6J mouse liver at 30 mg/kg, po after 16 hrs; type: functional; outline: as §1
[27] = Induction of cytochrome P450 (unknown origin); type: ADME; conditions: human
[28] = Permeability across human Caco2 cells; type: ADME, cell-based; conditions: Caco-2, read-out: permeability
Outline: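 Permeability was measured with the compound alone and in the presence of the P-gp inhibitor elacridar, and expressed in 10^-7 cm/s.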

Mus musculus [29] = assay: Inhibition of 11beta-HSD1 in mouse liver at 3 mg/kg, po after 7 hrs; type: functional; outline: as §3
Mus musculus [30] = assay: Antidiabetic activity in diet induced obese C57Bl/6J mouse assessed as plasma cholesterol level at 10 mg/kg, po qd administered for 4 weeks (reference value: 154.3 +/- 8.6 mg/dL); type: functional
[31] = Volume of distribution at steady state in rat at 3 mg/kg, iv and 10 mg/kg, po; type: ADME, organism-based; conditions: in vivo, read-out: Vdss
Xenopus laevis = species: Xenopus laevis; assay: Toxicity in Xenopus laevis by teratogenicity assay; type: organism-based; conditions: in vivo
Mus musculus [32] = assay: Antidiabetic activity in diet induced obese C57Bl/6J mouse assessed as liver triglyceride level at 1 mg/kg, po qd administered for 4 weeks (reference value: 210.5 +/- 15.4 mg/g); type: functional
Mus musculus [33] = assay: Ex vivo inhibition of 11beta-HSD1 in C57Bl/6J mouse subcutaneous fat at 3 mg/kg, po after 16 hrs; type: functional; outline: as §1
Mus musculus [34] = assay: Inhibition of 11beta-HSD1 in mouse adipose tissue at 3 mg/kg, po after 7 hrs; type: functional; outline: as §3
Mus musculus [35] = assay: Toxicity in C57Bl/6J mouse assessed as effect on food intake at 1 to 10 mg/kg, po; type: organism-based; design: dose 1-10 mg/kg, route oral; conditions: in vivo; outline: as §2
[36] = Cmax in rat plasma at 10 mg/kg, po; type: ADME, organism-based; design: dose 10 mg/kg, route oral
Liver = assay: Metabolic stability in mouse liver microsomes; type: ADME, Microsome

11-beta-hydroxysteroid dehydrogenase 1 (Mus musculus, UniProt P50172), sequence (P50172 whole entry): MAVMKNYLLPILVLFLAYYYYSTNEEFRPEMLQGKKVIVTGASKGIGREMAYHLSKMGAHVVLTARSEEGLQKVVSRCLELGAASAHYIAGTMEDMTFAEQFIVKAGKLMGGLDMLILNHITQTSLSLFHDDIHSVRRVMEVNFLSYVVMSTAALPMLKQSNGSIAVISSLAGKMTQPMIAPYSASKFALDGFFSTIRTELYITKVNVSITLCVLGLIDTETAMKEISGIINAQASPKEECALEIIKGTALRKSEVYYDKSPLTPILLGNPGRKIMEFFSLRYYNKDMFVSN
11-beta-hydroxysteroid dehydrogenase 1 (Homo sapiens, UniProt P28845), sequence (P28845 whole entry): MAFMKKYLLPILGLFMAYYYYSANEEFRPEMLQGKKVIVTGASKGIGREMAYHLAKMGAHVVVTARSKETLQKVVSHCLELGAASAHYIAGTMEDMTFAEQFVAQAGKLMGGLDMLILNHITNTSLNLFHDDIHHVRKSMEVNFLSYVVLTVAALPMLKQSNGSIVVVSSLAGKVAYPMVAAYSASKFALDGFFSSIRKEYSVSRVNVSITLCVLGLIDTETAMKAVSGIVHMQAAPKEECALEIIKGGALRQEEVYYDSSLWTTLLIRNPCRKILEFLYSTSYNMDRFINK

SMILES: CC(C)(C)N1CCN(c2ccc(N3CCN(C(=O)N[C@H]4C5CC6CC4C[C@](C(N)=O)(C6)C5)c4ccccc43)nc2)CC1
- inhibition in vivo at 3 mg/kg (Mus musculus [1]): > 50%
- Activity (Mus musculus [2]): 2.3 ng/mL
- bioavailability [3]: 25%
- Activity (Mus musculus [4]): -23%
- Activity (Mus musculus [5]): Dose-dependent effect
- Activity (Mus musculus [6]): 2.8 ng/mL
- Activity (Mus musculus [7]): Non-toxic
- Activity (Mus musculus [8]): 14.9 ng/mL
- Kp (in vivo [9]): 0.14
- Activity (Salmonella typhimurium): Non-toxic
- Activity (Mus musculus [10]): 127.7 mg/dL
- Stability (Liver microsomes): 2%
- IC50 [11]: 4 nM
- inhibition in vivo at 3 mg/kg (Mus musculus [12]): 40%
- Activity (Mus musculus [13]): 12.5 ng/mL
- Kp (in vivo [14]): 2.2
- inhibition in vivo at 3 mg/kg (Mus musculus [15]): 60%
- AUC(0-inf) [16]: 580 ng·h/mL
- Activity (Mus musculus [17]): 38.4 mg/mL
- Activity (Mus musculus [18]): 125.1 mg/dL
- CLH (Hepatocyte): 0.035 mL/h
- clearance [19]: 86.7 mL/min/kg
- Activity (Mus musculus [20]): Non-toxic
- Activity (Mus musculus [21]): 12.5 ng/mL
- IC50 [22]: 6 nM
- solubility [23]: > 2000 µg/mL
- Activity (Mus musculus [24]): 1.9 ng/mL
- concentration at 22 h [25]: 3.8 nM
- inhibition in vivo at 30 mg/kg (Mus musculus [26]): 72%
- Activity [27]: Not Active
- Papp [28]: 0.3 ×10⁻⁶ cm/s
- inhibition in vivo at 3 mg/kg (Mus musculus [29]): > 90%
- Activity (Mus musculus [30]): 123.6 mg/dL
- Vd [31]: 14 L/kg
- Activity (Xenopus laevis): Non-toxic
- Activity (Mus musculus [32]): 167.4 mg/g
- inhibition in vivo at 3 mg/kg (Mus musculus [33]): > 50%
- inhibition in vivo at 3 mg/kg (Mus musculus [34]): > 90%
- Activity (Mus musculus [35]): Non-toxic
- Cmax [36]: 556 ng/mL
- Stability (Liver): 13%
